Most compounds without a hit are left out; they make up all but 3.2% or so of the library.
Calb biofilm kill: mixture kills Candida albicans biofilm cells. 120,000 compounds, 0.02% hits. AID 1242. C. albicans biofilm persisters + clotrimazole, fluorescence viability; primary screen in compound mixtures of four per well. inhibition, % at 7.6 µM;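 active = inhibition above 30.3% in the primary screen of four-compound pools, then above 30% when the compound was retested; inconclusive = passed the primary limit but could not be retested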;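 note: compounds exposed to preformed 24 h biofilms for 48 h; 0% = untreated biofilm control and 100% = clotrimazole plus chlorhexidine kill blank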
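Probe or stimulus – Clotrimazole 50 µg/mL co-treatment · System – C. albicans biofilms · Schedule – 24 h biofilm formation, then 48 h compound exposure, 37 °C · Evaluation – percent inhibition of biofilm viability · Technique – 2-h Alamar Blue fluorescence, 535/590 nm excitation/emission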
Mcl1 Noxa PPI: disrupts binding of human Mcl-1 to Noxa peptide. AID 1022. TR-FRET Mcl-1/Noxa peptide binding, 2 h. 220,000 compounds, 1.5% hits. Q07820. inhibition, % at 21.7 µM;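 active = compounds that cut the protein-peptide binding signal by more than 50% relative to plate controls in a single-dose test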;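 note: His-tagged Mcl-1 with rhodamine Noxa BH3 peptide and terbium anti-His antibody; 0% = Mcl-1 plus Noxa peptide wells and 100% = peptide-only wells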
Target sequence (Q07820 whole entry, looked up): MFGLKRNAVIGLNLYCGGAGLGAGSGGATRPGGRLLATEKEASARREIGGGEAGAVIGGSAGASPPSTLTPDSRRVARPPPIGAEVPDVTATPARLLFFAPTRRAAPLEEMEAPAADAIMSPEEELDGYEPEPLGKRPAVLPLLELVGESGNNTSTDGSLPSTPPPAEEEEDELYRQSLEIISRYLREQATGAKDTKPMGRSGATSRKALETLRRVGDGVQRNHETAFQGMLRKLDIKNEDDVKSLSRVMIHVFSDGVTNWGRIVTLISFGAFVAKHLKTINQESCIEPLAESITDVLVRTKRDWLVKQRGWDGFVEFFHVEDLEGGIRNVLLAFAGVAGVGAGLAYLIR
Mcl1-Bid inh: Mcl-1/Bid interaction inhibition | Q07820 | TR-FRET Mcl-1/Bid-Dy647 peptide binding, 1536-well | inhibition, % at 21.7 µM | 220,000 compounds, 0.97% hits;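 active = compounds that cut the binding signal by more than half at the single screening dose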;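 note: His-tagged Mcl-1 with europium anti-His antibody binding Bid BH3 peptide; 0% = Mcl-1 plus peptide wells and 100% = peptide-only wells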
Mcl-1 Bim block: human Bim-Mcl-1 interaction inhibition; 190,000 compounds, 0.1% hits; Q07820; inhibition, % at 10 µM; Bead-based flow cytometry, Bim peptide-Mcl-1 binding; in the data active = inhibition above about 40%;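 note: 0% = no compound tracer wells and 100% = peptide blocker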
Hck Nef HTS: inhibitors of human Hck kinase activated by Nef. 220,000 compounds, 0.68% hits. P08631. inhibition, % at 20 µM. Recombinant Hck-YEEI plus Nef, Z-Lyte FRET kinase assay;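 active = Hck-Nef kinase inhibition above about 50%, limit read from the data; inactive = inhibition below that limit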;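 note: 0% = DMSO with Hck plus Nef and 100% = Hck alone without Nef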
14-3-3 Bad PPI: disrupts binding of bovine 14-3-3 zeta to phospho-Bad peptide; P63103; TR-FRET 14-3-3zeta/Dy647-pBad peptide displacement, 1 h; inhibition, % at 21.7 µM; 220,000 compounds, 0.71% hits; AID 781;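 active = inhibition above about 70%, limit read from the data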;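 note: 0% = full 14-3-3 plus peptide FRET controls and 100% = background without 14-3-3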
Target sequence (P63103 whole entry, looked up): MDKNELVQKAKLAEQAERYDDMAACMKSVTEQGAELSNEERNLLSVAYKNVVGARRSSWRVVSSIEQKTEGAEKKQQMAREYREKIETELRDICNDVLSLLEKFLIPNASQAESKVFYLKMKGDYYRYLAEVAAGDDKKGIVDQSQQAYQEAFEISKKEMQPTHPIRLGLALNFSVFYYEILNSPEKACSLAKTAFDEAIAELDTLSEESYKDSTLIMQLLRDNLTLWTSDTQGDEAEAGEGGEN
Numbers without * were called inactive; ? = inconclusive; / = no result shown; + = active, no number; [ ] = dose if it differs, or a comment.

SMILES | Calb biofilm kill | Mcl1 Noxa PPI | Mcl1-Bid inh | Mcl-1 Bim block | Hck Nef HTS | 14-3-3 Bad PPI
O=S(=O)(c1ccc(Br)s1)N1CCN(c2ccccn2)CC1 | / | 14 | -3 | -1 | 2 | 85*
COc1ccc(OC)c(NC(=S)N(CCc2c(C)[nH]c3ccccc23)Cc2cccs2)c1 | 8 | 12 | -17 | 0 | -4 | -8
Cc1cc2nc(/C=C/c3nc4cc(C)c(C)cc4[nH]3)[nH]c2cc1C | 14 | 79* | 22 | / | 15 | 64
O=[N+]([O-])c1cc([N+](=O)[O-])c2cccnc2c1Oc1ccccc1O | 11 | 92* | -59 | 0 | -1 | 22
CC(=O)C1=C(c2ccccc2)NC(=O)NC1c1ccc(O)c(O)c1 (stereo not drawn) | 16 | 17 | -81 | 1 | 21 | -7
Cc1ccc(N2CC(C(=O)OCc3ccccc3)CC2=O)cc1 (stereo not drawn) | / | 5 | -1 | 0 | 0 | 0
O=C(NCCc1ccccc1)c1cnc2ccccn2c1=O | / | 10 | -15 | 1 | -1 | 3
O=C(COc1ccccc1C(=O)c1cnn(-c2ccccc2)c1)Nc1ccccc1 | -4 | 24 | 6 | 0 | 0 | 84*[fluorescence artefact?]
COCCn1c(SCC(=O)Nc2ccccc2C)nc2c(oc3ccccc32)c1=O | 10 | 5 | 54* | -4 | 2 | 30
COc1ccc(N=C2S/C(=C\c3ccco3)C(=O)N2CC(C)C)cc1 | / | 16 | 5 | -4 | 0 | 5
NC(=O)c1cc(-c2ccccc2)nc(N2CCOCC2)n1 | / | -12 | -35 | 1 | 10 | -3
CN(C)c1ccc(NC(=O)CCn2c(=S)oc3ccccc32)cc1 | 15 | 68* | -15 | 2 | 16 | 9
Cc1cccn2c(=O)c3cc(C#N)c(=O)n(CC4CCCO4)c3nc12 (stereo not drawn) | / | -6 | -25 | -1 | + | 17
COc1ccccc1NC(=O)c1ccc(NC(=O)c2cc3c(s2)CCC3)cc1 | 25 | -27 | -21 | -10 | 2 | 79*[fluorescence artefact?]
COC(=O)c1ccc(OCC(=O)c2ccccc2OC)cc1 | / | 3 | 14 | -3 | -2 | 13
COc1cc(NC(=O)CN2CCN(Cc3ccc4c(c3)OCO4)CC2)cc(OC)c1 | / | 34 | 36 | -1 | 8 | 82*
CC(C)C(=O)Nc1ccc(NC(=O)c2cccc(F)c2)cn1 | / | 7 | 22 | 5 | 1 | 76*
COc1ccc(Cn2c(=O)c3[nH]cnc3n(-c3ccc(C)cc3)c2=O)cc1 | 11 | 18 | -28 | / | 13 | 0
C=CCn1c(=S)[nH]c2nc3c(cc2c1=O)CCCC3 | / | 6 | -32 | -1 | 0 | -9
O=C1OCCN1C(=O)[C@H]1[C@H](c2ccc(F)cc2)C(c2ccc(F)cc2)=NN1c1ccccc1 | 14 | -17 | 0 | 60* | -4 | 3
CCNc1ccc(Br)cc(C(=O)/C=C/c2ccc3c(c2)OCO3)c1=O | / | 94* | -29 | 11 | 5 | 50
O=C(O)/C=C/C(=O)Nc1ccc(NC(=O)c2ccccc2)c(Cl)c1 | 12 | 16 | -10 | 2 | 6 | 96*
COC(=O)c1ccc2c(c1O)C(=O)c1ccccc1C2=O | / | 58* | 48 | 3 | 11 | 0
O=C(CSCc1ccccc1)N1CCN(Cc2ccc3c(c2)OCO3)CC1 | 7 | -4 | -25 | -2 | 11 | -3
Fc1ccccc1COc1ccc(Br)cc1CNCc1cccnc1 | 5 | 37 | 7 | 0 | 12 | 37
SMILES | Calb biofilm kill | Mcl1 Noxa PPI | Mcl1-Bid inh | Mcl-1 Bim block | Hck Nef HTS | 14-3-3 Bad PPI
Fc1ccc(Cn2nnnc2C(c2ccc(Cl)cc2)N2CCSCC2)cc1 (stereo not drawn) | / | 11 | 14 | 43* | 1 | 53
O=C(O)c1[nH]c2ccc([N+](=O)[O-])cc2c1-c1ccccc1 | 22 | 12 | -22 | / | 15 | 0
CCOc1cc(C)c(C(C)C)cc1S(=O)(=O)n1cnc(C)c1 | 11 | 20 | 15 | -1 | -6 | 3
C=CCOc1nc2c(c(=O)n(C)c(=O)n2C)n1Cc1c(Cl)cccc1Cl | / | 24 | -15 | -4 | 2 | 8
N#Cc1ccccc1NC(=O)CSc1nnc(-c2ccccc2)n1-c1ccccc1 | / | -8 | -35 | 0 | 2 | -6
Cc1ccc(Cn2cccc(-c3nc4ccccc4s3)c2=O)cc1 | / | 18 | 34 | -2 | 123* | 16
O=C(NCCN1CCN(c2ccccc2)CC1)c1ccc2c(c1)[nH]c(=S)n1c3ccccc3nc21 | 26 | 51* | 9 | -2 | 29 | 19
Cc1nc(SCc2c(F)cccc2Cl)n[nH]1 | / | 2 | -1 | 0 | 1 | 85*
C=CCN1C(=O)C(C)NC1=S (stereo not drawn) | 3 | 1 | -16 | / | 3 | 2
O=Cc1cn(-c2ccccc2)nc1-c1cc2cc(O)ccc2oc1=O | / | 38 | 61* | -2 | 52* | 47
CC(=O)c1ccc(-n2c(CCC(=O)O)ccc2-c2cccs2)cc1 | / | 69* | -28 | -4 | 1 | 2
Clc1nc(Cl)nc(N(c2ccccc2)c2ccccc2)n1 | 6 | 35 | 51* | -1 | 4 | 5
COc1ccc(-c2csc(NC(=O)CSc3nnc(Nc4ccccc4C)s3)n2)cc1 | 11 | -2 | -52 | -2 | 26 | -19
Cc1ccc(NC(=O)CN2C(=O)S/C(=C\c3ccc(-c4cccc(C(=O)O)c4C)o3)C2=O)cc1C | 7 | 79* | -76 | 4 | 24 | 87*
O=c1[nH]c(C(Cl)Cl)nc2sc3c(c12)CCN(Cc1ccccc1)C3 | -1 | 94* | 4 | 3 | -30 | 20
CCOc1ccccc1N1CCN(Cc2ccco2)CC1 | / | 39 | 22 | -1 | 1 | 8
O=C(O)CCCNc1cc(N2CCC3(CC2)OCCO3)c2noc3c2c1C(=O)c1ccccc1-3 | / | 89* | -16 | 24 | 10 | -13
CCOC(=O)N1CCC(N2CCN(S(=O)(=O)c3ccc4ccccc4c3)CC2)CC1 | / | 8 | 27 | 0 | 5 | 70*
Cc1c(C(=O)OCCOC(C)C)[nH]c2c1C(=O)CC(c1ccco1)C2 (stereo not drawn) | / | 27 | -29 | -1 | 4 | 3
CCNc1nc(NCc2ccccc2)nc(SCC(N)=O)n1 | 9 | 0 | -26 | -1 | 7 | 3
COC(=O)c1cc(C(=O)c2cc(F)ccc2O)cn2c(=O)c3c(C)c(C)sc3nc12 | 16 | 9 | -7 | / | -20 | 0
O=C(Nc1nnc(-c2ccncc2)o1)c1ccc(Br)s1 | 10 | -19 | -11 | 3 | 9 | -5
CCCn1c(SCC(=O)Nc2ccccc2Cl)n[nH]c1=O | 14 | 17 | -22 | / | 14 | 3

From PubChem
